Most compounds without a hit are left out; they make up all but 2.7% or so of the library.
CHO parental Ca = ATP-evoked calcium signal inhibitors, parental CHO, primary screen, counter-screen for OX1R antagonist project, cell-based, fluorescence, Fluo-8 calcium dye | actives 0.63% (n = 330,000) | parental CHO-K1, ATP-induced calcium, Fluo-8 fluorescence | inhibition, % at 5.6 µM;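 active = inhibition above that plate's mean sample inhibition plus 3 SD, cut at about 26% in these data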;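 note: 0% = ATP-challenged DMSO wells and 100% = DMSO wells without ATP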
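Material: Parental CHO cells | Reagent: ATP | Compound dosing: Single nominal dose of 5.6 µM per compound | Detection: Intracellular calcium via Fluo-8 no-wash fluorescent dye | Read-out: % inhibition of ATP-induced calcium mobilization | Benchmarks: Low control ATP plus DMSO, high control DMSO only | Replicates: Singlicate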
OX1R antag-1 = OX1R (HCRTR1) antagonists, primary screen, fluorescence, CHO/OX1R cells, Fluo-8 calcium, orexin A. AID 434989, 2010. Orexin/Hypocretin receptor type 1 (Homo sapiens), O43613. Fluo-8 calcium fluorescence. inhibition, % at 5 µM. actives 0.43% (n = 330,000);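 active = inhibition above its plate's threshold, mean inhibition of all tested compounds on the plate plus 3 SD, cut at about 37% in these data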;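 note: 0% = orexin A challenge wells and 100% = SB-334867-A antagonist wells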
OXTR potentiate = human OXTR potentiators, primary screen, fluorescence, CHO-OTR cells, Fluo-8 calcium; Oxytocin receptor (Homo sapiens), P30559; Fluo-8 calcium fluorescence, potentiator mode; 0% = oxytocin EC15, 100% = EC100; activation, % at 3 µM; actives 0.061% (n = 320,000);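 active = activation above that plate's cutoff, the mean activation of tested compounds plus 3 SD, cut at about 6.6% in these data, passing the limit was not always enough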;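 note: 100% uses oxytocin at 75 nM as the full agonist control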
Target sequence (P30559 whole entry, looked up): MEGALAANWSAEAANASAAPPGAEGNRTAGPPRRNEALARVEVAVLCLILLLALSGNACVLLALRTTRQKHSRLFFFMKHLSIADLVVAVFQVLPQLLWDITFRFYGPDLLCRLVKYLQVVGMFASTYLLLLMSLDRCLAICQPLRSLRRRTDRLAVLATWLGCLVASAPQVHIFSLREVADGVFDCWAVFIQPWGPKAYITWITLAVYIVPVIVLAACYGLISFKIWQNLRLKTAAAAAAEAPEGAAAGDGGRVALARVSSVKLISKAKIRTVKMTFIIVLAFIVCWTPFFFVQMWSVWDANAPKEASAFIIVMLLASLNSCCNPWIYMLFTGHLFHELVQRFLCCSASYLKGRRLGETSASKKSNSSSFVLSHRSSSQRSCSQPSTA
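assay system = CHO-OTR cells, human receptor | schedule = compound 6 min at room temperature before oxytocin, 100 s read | detection = Fluo-8 intracellular calcium fluorescence, ex 470-495, em 515-575 nm | evaluation = normalized max/min fluorescence ratio, % activation | control set = EC15 oxytocin alone as 0%, 75 nM oxytocin (EC100) as 100%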
V1R ag counter = agonists of human V1a receptor, primary screen, counter-screen for OXTR agonist project, fluorescence, CHO-V1R cells; activation, % at 3 µM; Fluo-8 calcium fluorescence, agonist mode; 0% DMSO, 100% 3 nM vasopressin; AID 2797, 2010; actives 0.25% (n = 320,000);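 active = activation above the mean activation of all tested compounds plus 3 SD, per screening run, cut at about 20% in these data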;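 note: signal is peak over basal fluorescence ratio across a 100 second FLIPR read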
OXTR agonist = human OXTR agonists, primary screen, fluorescence, CHO-OTR cells, Fluo-8 calcium; Fluo-8 calcium fluorescence; normalized: DMSO 0%, oxytocin 100%; actives 0.32% (n = 320,000); AID 2435, 2010; Oxytocin receptor (Homo sapiens), P30559; activation, % at 3 µM;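 active = activation above the mean of all tested compounds plus 3 SD, cutoff set per screening run, cut at about 20% in these data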;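 note: peak over basal fluorescence ratio from a 100 s FLIPR kinetic read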
OX1R antag-2 = antagonists of human orexin 1 receptor (OX1R). OX1R-expressing cells, FRET antagonist read-out. inhibition, % at 6.6 µM. actives 1.8% (n = 330,000); in the data active = inhibition mostly above about 38%, no sharp cut-off; inactive = mostly below about 40%;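 note: 0% = agonist challenge alone and 100% = reference antagonist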
OX1R HTRF confirm = OX1R (HCRTR1) antagonists, confirmation, cell-based, HTRF; OX1R-expressing cells, HTRF antagonist assay; actives 49% (n = 1,800); inhibition, % at 6.6 µM; AID 492964, 2010; shares compounds with OX1R antag-2; in the data active = inhibition above about 55%;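 note: CHO cells expressing OX1R stimulated with orexin A at about EC80; 0% = agonist challenge alone and 100% = reference antagonist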
CHO-K1 HTRF cnt = signal inhibition in parental CHO-K1 cells, counter-screen for OX1R antagonist project, cell-based, HTRF | actives 48% (n = 1,800) | inhibition, % at 6.6 µM | shares compounds with OX1R antag-2 | AID 493232, 2011 | HTRF counterscreen; in the data active = inhibition above about 17%;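 note: 0% = agonist challenge with vehicle and 100% = vehicle alone without agonist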
* = called active by the depositor; / = no result shown; + = active, no number; ! = repeats disagree.

SMILES	CHO parental Ca	OX1R antag-1	OXTR potentiate	V1R ag counter	OXTR agonist	OX1R antag-2	OX1R HTRF confirm	CHO-K1 HTRF cnt
COc1ccc(CCNC(=O)c2cc3c(=O)n4ccccc4nc3n(CC3CCCO3)c2=N)cc1OC (configuration not stated)	-6	-35	-4	0	0	82*	60*	77*
COc1ccc(/C=N/NC(=O)Nc2cccc3nsnc23)cc1OC	-13	19	-4	2	-1	82*	67*	-5
COc1ccc(Cl)cc1NC(=O)CCNS(=O)(=O)c1cccc2nonc12	-15	-22	0	1	0	17	/	/
CCOC(=O)N/N=C\c1ccc(C)s1	0	3	0	0	0	15	/	/
COC(=O)C1=C(C)N(Cc2ccccc2)C(=NCc2ccccc2)N[C@H]1c1ccccc1	3	35	-10	7	18	15	/	/
Cn1c2ccccc2c(=O)c2cc(C#Cc3ccccn3)ccc21	-10	29	1	-1	-2	90*	94*	11
CCCC(=O)OCCNc1cc(Sc2nccn2C)c2nonc2c1[N+](=O)[O-]	29	25	-3	-1	-1	91*	72*	60*
CN1C(=O)/C(=C2/C=Cc3ccccc3N2CCCS(=O)(=O)O)SC1=S	-4	3	-4	-1	-1	100*	59*	97*
Nc1nc(SCC(=O)Nc2cccc(S(=O)(=O)N3CCCCCC3)c2)n[nH]1	-1	-12	1	0	-1	89*	15	4
CCOn1c(=O)c(-c2ccc(OC)c(OC)c2)[n+]([O-])c2ccccc21	4	3	-7	-1	-1	103*	40	37*
Cc1c(=O)n(OCc2ccccc2)c2ccccc2[n+]1[O-]	-18	-27	-12	0	-1	103*	52	25*
Cc1cnnc2ccc3c(no[n+]3[O-])c12	-3	-4	-10	1	0	126*	43	54*
O=[N+]([O-])c1nn(-c2ccc(Cl)cc2)n(O)c1=NCc1ccncc1	-16	-21	-1	-1	2	84*	41	54*
C=CCn1c(=N)c(C(=O)NCCCOC)cc2c(=O)n3ccccc3nc21	-16	15	-3	0	0	137*	56*	83*
Oc1nc(Nc2ccc(F)cc2)sc1/C=C1\C=Nc2ccccc21	2	23	-25	0	-2	93*	23	-1
O=C(NCC(c1cccs1)N1CCOCC1)c1cc([N+](=O)[O-])cc([N+](=O)[O-])c1 (configuration not stated)	-6	-9	1	1	-1	112*	39	58*
O=C(CN1C(=O)NC2(CCCC2)C1=O)Nc1cc(Cl)ccc1N1CCCCC1	-29	-42	-5	8	2	5	/	/
Cc1ccc(C(=O)Oc2cccc(NC(=O)c3cccs3)c2)cc1S(=O)(=O)N1CCOCC1	16	21	-19	0	-2	79*	32	10
Cc1cc(Cl)c(S(=O)(=O)N2CCSCC2)cc1OCC(=O)NC1CCCCC1	9	0	-9	7	12	0	/	/
COc1cc(/C=C2\OC(=O)c3c(OC)cccc32)ccc1O	0	-14	-9	1	0	79*	58*	13
CC(=O)NN1C(=O)c2ccc3c4c(ccc(c24)C1=O)C(=O)N(NC(C)=O)C3=O	-3	-15	-1	0	0	83*	69*	174*
Cc1ccc(C2CC2c2n[nH]c(=S)n2-c2cccc(C)c2)cc1 (configuration not stated)	-15	-27	5	1	-2	20	/	/
CC(C)CN(C(=O)CSc1n[nH]c(-c2cccs2)n1)C1CCS(=O)(=O)C1 (configuration not stated)	-7	-12	-3	0	-1	-2	/	/
CCn1c(/C=C/c2cc[n+](C)cc2)nc2ccccc21	-3	11	-3	1	0	78*	48	59*
COc1ccccc1NC(=O)C1CCCN(S(=O)(=O)c2ccc3c(c2)CC(C)N3C(C)=O)C1 (configuration not stated)	-16	-28	-8	2	3	10	/	/
SMILES	CHO parental Ca	OX1R antag-1	OXTR potentiate	V1R ag counter	OXTR agonist	OX1R antag-2	OX1R HTRF confirm	CHO-K1 HTRF cnt
NS(=O)(=O)c1cccc(NC(=O)COC(=O)CCC(=O)c2cccs2)c1	1	11	-8	1	2	-3	/	/
Cc1noc(C)c1C(=O)OCC(=O)C12CC3CC(CC(C3)C1)C2	-10	-16	2	-1	-2	8	/	/
COc1ccc(-n2c(O)c(/C=N/NS(=O)(=O)c3cc(C)ccc3C)c3ccccc3c2=O)cc1OC	2	10	-13	15	18	25	/	/
COC(=O)CSc1nc2ccc(C)cc2[nH]1	2	0	-13	0	0	-2	/	/
O=C(O)c1ccc2nc3c(nc2c1)-c1ccccc1C3=O	-9	10	-11	-1	-1	+	64*	84*
C/C(=N\Nc1ccc(C(=O)O)cc1)c1ccc(Br)cc1	0	12	-11	10	13	22	/	/
CC[C@@]1(C(=O)OC)N[C@H](CN(C)S(=O)(=O)c2ccc(OC)cc2)[C@@H]2C(=O)N(C)C(=O)[C@@H]21	-9	6	-5	0	1	1	/	/
CCCN(CCC)CCCNC(=O)c1cc2cc3ccc(OC)cc3nc2o1	-7	-14	-7	0	-1	123*	36	58*
CC(=O)C1=C(O)C(=O)N(c2ccc(O)cc2)C1c1ccc([N+](=O)[O-])cc1 (configuration not stated)	5	-22	-9	0	-1	12	/	/
CCn1c2ccccc2c2cc(NC(=O)COc3ccc(OC)cc3)ccc21	-14	-24	-3	0	-1	13	/	/
Cc1ccc(-c2nnc(Cc3ccc([N+](=O)[O-])cc3)o2)cc1	-25	-17	-14	-1	-2	2	/	/
COc1ccc(/[N+]([O-])=C/c2ccoc2)cc1	-10	3	3	1	2	11	/	/

High-throughput results (PubChem)
